Compound activity (PubChem BioAssay)
Hits are enriched below; roughly 12% of the tested compounds scored in any of these assays.
MT stabilize HCS = stabilizes microtubules in HeLa cells; hit rate 0.83% among 200,000; AID 2205; HeLa tubulin immunostaining HCS, 24 h; share of cells brighter than vehicle mean+2SD; % tubulin-high responders, % at 10 µM;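 active = plate Z-score above 3 for both tubulin-high and condensed-nucleus cell shares, with cell loss under 80%, at 10 µM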;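 also: anti alpha tubulin signal scored within the nucleus-defined area of each cell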
Lmaj promast = reduces viability of Leishmania major promastigotes; hit rate 9% among 200,000; inhibition, % at 10 µM; resazurin fluorescence viability; AID 1063; in the data active = inhibition above about 50%;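 also: promastigotes grown with compound for 44 hours at 28 °C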
Dynein transport = blocks dynein driven cargo transport along microtubules; 3617.4 mouse cells, GR-EGFP nuclear translocation imaging; test concentration mostly 20 µM; stimulated with dexamethasone, 1 µM; active compounds read low; z-score, hits read low; hit rate 0.47% among 220,000; AID 1381;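 active = plate z-score of nuclear minus cytoplasmic receptor signal below a set negative limit, without overly bright fluorescence or cell loss, cut at about -3.5 in these data, passing the limit was not always enough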;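 also: z-score of nuclear minus cytoplasmic ring GR-EGFP intensity difference per well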
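Schedule: 48 h induction, then 1 h compound, then 30 min agonist, 37 °C. Buffer or medium: tetracycline-free induction medium containing charcoal-stripped FBS. Reagent: 1.0 µM final dexamethasone stimulus. Evaluation: nuclear versus cytoplasmic GR-EGFP signal, averaged per well. Signal: high-content fluorescence imaging after fixation.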
bCat nuc transl = alters nuclear translocation of beta-catenin in HeLa cells. hit rate 0.3% among 190,000. AID 1665. immunofluorescence imaging. nuclear translocation activity, % at 5 µM;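 active = nuclear translocation activity above 50% at 5 µM, with a well cell count of 50 or more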;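 also: per-cell ratio of nuclear to cytoplasmic median beta-catenin stain intensity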
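Signal – beta-catenin immunofluorescence imaging with DAPI · Test system – human HeLa cell line · Dosing – 5 µM primary single dose, 0.1% DMSO, 0.02–20 µM confirmation series · Measure – % activation, nuclear-to-cytoplasmic median beta-catenin signal ratio per cell · Incubation – 24 h compound exposure at 37°C, 5% CO2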
CHOP inh = blocks CHOP induction under ER stress; hit rate 3.8% among 220,000; CHO-K1 CHOP-promoter luciferase, tunicamycin-induced, 15-18 h; inhibition, % at 10 µM;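 active = compounds that reduced the stress-induced luciferase reporter signal by more than about 70% of percent inhibition, limit read from the data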
Autophagy mod = modulators of autophagy | MEF GFP-LC3 puncta imaging; test concentration mostly 10 µM | hit rate 0.98% among 190,000 | calls only at 10 µM (by protocol) | AID 463193;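 active = percentage of spot-positive cells more than 3 SD above its plate mean, without a fluorescence outlier flag or 80% toxicity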
Of the large screens only hits and unclear results are named; the others gave an inactive call.

Cc1ccc(C(=O)Nc2ccc(Cl)cc2C(=O)c2ccccc2)cc1	Lmaj promast 99.0 (no result: bCat nuc transl, CHOP inh)
Nc1cc(N2CCNCC2)ccc1[N+](=O)[O-]	none
O=[N+]([O-])c1ccc(N2CCNCC2)cc1N1CCCCCC1	Lmaj promast 99.2
CN1CCN(Cc2ccc(N)cc2)CC1	none
C=CCN1C(=O)/C(=C/c2cccs2)C(=O)NC1=S	CHOP inh 80.2
O=C(COc1ccc(Cl)cc1)NC1CN2CCC1CC2 (stereo unspecified)	Lmaj promast 99
Nc1ccncc1Cl	none
CN1CCN(C(=O)COc2ccc(N(C)S(=O)(=O)c3ccc(F)cc3)cc2)CC1	none
CN1CC[C@@]2(C)c3cc(O)ccc3N(C)C12 (stereo partly specified)	none (no result: MT stabilize HCS, Lmaj promast, Dynein transport, bCat nuc transl, Autophagy mod)
O=C(COc1ccccc1)N1CCN(CC2CC3C=CC2C3)CC1 (stereo unspecified)	Lmaj promast 90.7
Cc1ccc(S(=O)(=O)NCCC(=O)Nc2ccc(Cl)cc2C(=O)c2ccccc2)cc1	CHOP inh 93.6
COC(=O)c1c(C)[nH]c(C(=O)C(Cc2ccccc2)N(C)C)c1C (stereo unspecified)	Lmaj promast 100
O=c1[nH]c(=O)n(C2CCCCCC2)c(O)c1C=NC1CCN(Cc2ccccc2)CC1	Lmaj promast 89
O=C(c1cccc2ccccc12)C1CCCN(C2CCC2)C1 (stereo unspecified)	Lmaj promast 73.6
Cc1ccsc1C(=O)C1CCCN(Cc2ccc(-n3cccn3)cc2)C1 (stereo unspecified)	none
C[C@H]1O[C@H]1P(=O)(O)O	none
CN(C)C(Cc1ccccc1)C(=O)c1cccs1 (stereo unspecified)	none
CN1CCC(OC(=O)C2c3ccccc3Oc3ccccc32)CC1	Lmaj promast 85.7
COc1ccc(C(=O)C2CCCN(Cc3cnc(C)s3)C2)cc1OC (stereo unspecified)	Lmaj promast 81
CCOP(=O)(OCC)C(O)c1cccc([N+](=O)[O-])c1 (stereo unspecified)	none
Cc1ccc(OCC(=O)Nc2ccc(Cl)cc2C(=O)c2ccccc2)cc1	none
O=C1NC(=S)N(Cc2ccco2)C(=O)/C1=C\c1cccs1	none
COc1ccc2cc(C(=O)C3CCCN(C4CCOCC4)C3)ccc2c1 (stereo unspecified)	Lmaj promast 99.2
COc1ccccc1-n1c(Cc2ccccc2)nc2ccccc2c1=O	none
Cn1c(O)c(/C=N/c2ncccn2)c(=O)n(C)c1=O	Lmaj promast 78.0
Cn1c(O)c(C=NCc2cccs2)c(=O)n(C)c1=O	none
COc1c(C)cc(C(=O)C2CCCN(C3CCOCC3)C2)cc1C (stereo unspecified)	Lmaj promast 97.3
CCCCn1c(O)c(C(CC)=Nc2ccc(OC)cc2OC)c(=O)[nH]c1=O	MT stabilize HCS 29
CCCCCc1nc2ccccc2c(=O)n1-c1ccc(Cl)cc1[N+](=O)[O-]	none
C=CCn1c(O)c(C=NCCCOc2ccc(CC)cc2)c(=O)[nH]c1=S	CHOP inh 77
CC(=O)OC1N=C(c2ccccc2)c2cc(Br)ccc2NC1=O (stereo unspecified)	Lmaj promast 84.9
COC(=O)C(O)(c1ccc(NC(=O)NC2CCCCC2)cc1)C(F)(F)F (stereo unspecified)	none
CN1C(=O)C(=Cc2ccccc2OCc2ccccc2Cl)C(=O)N(C)C1=O	Lmaj promast 66
O=c1[nH]cc(COCC(F)(F)C(F)(F)C(F)(F)F)c(=O)[nH]1	none
CCOC(=O)C(O)(c1ccc(NC(=S)NC(=O)c2ccc(Cl)cc2Cl)c(C)c1)C(F)(F)F (stereo unspecified)	CHOP inh 70
O=C(c1cc(C(=O)NCc2ccccc2)c(=O)n(Cc2ccccc2)c1)c1cc(Br)ccc1O	Lmaj promast 99
CCN(CC)CCCNC(=O)c1c(O)c2ccccc2n(Cc2ccccc2)c1=O	Lmaj promast 100.1
CC(=O)OC1(c2ccc(C)cc2)CN2CCC1c1ccccc12 (stereo unspecified)	none (no result: bCat nuc transl)
O=[N+]([O-])c1cc(S(=O)(=O)c2ccc(O)c([N+](=O)[O-])c2)ccc1O	none
CC(C(=O)Nc1ccc(Br)cc1C(=O)c1ccccc1)N1CCOCC1 (stereo unspecified)	Lmaj promast 99 (no result: bCat nuc transl)
S=C1NCCN1	none
Cc1ccccc1C1=NCC(=O)N(CC(=O)NCc2ccco2)c2sc3c(c21)CCCC3	Lmaj promast 93
O=c1[nH]c(=S)[nH]c(O)c1CN1CCCCC1	none
O=C(COc1ccc(Cl)cc1)N1CCN(Cc2ccccc2)CC1	none
O=C(CNC(=O)OCc1ccccc1)NCC(=O)Nc1ccc(Br)cc1C(=O)c1ccccc1	Lmaj promast 69.5
CCOC(=O)C(O)(c1ccc(NC(=S)NC(=O)c2ccc(Cl)cc2Cl)cc1)C(F)(F)F (stereo unspecified)	Lmaj promast 67
CC(c1ccccc1F)n1cc(C(=O)Nc2ccc3nc[nH]c3c2)nn1 (stereo unspecified)	Lmaj promast 72
Cn1cc(C(=O)NCc2ccccc2)c2ccccc21	none
COc1ccc(C(=O)C2CCCN(C3CSCCSC3)C2)cc1OC (stereo unspecified)	none
CCn1c(P(C)(=O)O)nc2cc(NC(=O)c3ccccc3F)ccc21	none
Cc1ccc(OCC(=O)N2CCN(CC3CC4C=CC3C4)CC2)cc1 (stereo unspecified)	Lmaj promast 77.7
CC(NCc1ccc(Cl)c(Cl)c1)C(O)c1ccccc1 (stereo unspecified)	Lmaj promast 91.1
Nc1ccccc1C(=O)OCC(=O)Nc1ccc(Br)cc1F	none
COC(=O)C(O)(c1ccc(NC(=S)NC(=O)c2ccc(Cl)cc2Cl)cc1)C(F)(F)F (stereo unspecified)	CHOP inh 71
N=c1c2c(n(Cc3ccc(Cl)cc3Cl)c3c1CCC3)CCCC2	Lmaj promast 100 (no result: CHOP inh)
O=C1NC(=O)C(=Cc2ccccc2OCCOc2ccc([N+](=O)[O-])cc2)C(=O)N1	Lmaj promast 64
c1ccc(C2NCCc3[nH]cnc32)cc1 (stereo unspecified)	none (no result: MT stabilize HCS, Lmaj promast, Autophagy mod)
O=C1NC(=O)C(=Cc2cc([N+](=O)[O-])ccc2N2CCCCC2)C(=O)N1	Lmaj promast 96.7
CCCCNC(=O)CN1C(=O)CN=C(c2ccccc2)c2ccccc21	none (no result: MT stabilize HCS, Lmaj promast, Autophagy mod)
CCOC(=O)C(NC(=O)CCl)(Nc1ccc(C(O)(C(=O)OCC)C(F)(F)F)cc1)C(F)(F)F (stereo unspecified)	none
Cc1cccc(-n2c(O)c(C=Nc3ccc(Br)cn3)c(=O)[nH]c2=O)c1	none
FC(F)(F)c1cccc(-n2nnnc2C2(N3CCOCC3)CCCCC2)c1	Lmaj promast 84
CCCCn1c(O)c(C(CC)=Nc2ccc(OCC)cc2)c(=O)[nH]c1=O	CHOP inh 91
O=C1NC(=O)C(=Cc2ccc(N3CCN(C(=O)c4ccccc4)CC3)c([N+](=O)[O-])c2)C(=O)N1	none
